A selection: hits, their analogues and other compounds. The true share with any hit is near 1.5%.
TPT1 inhibitor = blocks Candida albicans tRNA 2'-phosphotransferase; inhibition, % at 5 µM; 300,000 tested, 0.81% active; recombinant caTPT1, FP RNA substrate dephosphorylation;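 active = inhibition above the mean of all tested compounds plus 3 SD, set per screening campaign, cut at about 24% in these data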
Rpn11 inh = Rpn11 (human) deubiquitinase inhibition; calls only at 20 µM; AID 588493; human 26S proteasome, Ub4-pepOG fluorescence polarization; 20S core pre-blocked with epoxomicin; O00487; 360,000 tested, 0.59% active;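 active = inhibition at 20 µM, scaled to each plate's controls, above about 33%, limit read from the data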
HNF4A DNA FP = change in binding of human HNF4 alpha to DNA. P41235. HNF4a-FITC DNA binding, fluorescence polarization, 1 h. activity change, % at 10 µM. 360,000 tested, 0.3% active. AID 1224865; in the data active = activity change above about 30%, passing the limit was not always enough
Target sequence (P41235 whole entry, looked up): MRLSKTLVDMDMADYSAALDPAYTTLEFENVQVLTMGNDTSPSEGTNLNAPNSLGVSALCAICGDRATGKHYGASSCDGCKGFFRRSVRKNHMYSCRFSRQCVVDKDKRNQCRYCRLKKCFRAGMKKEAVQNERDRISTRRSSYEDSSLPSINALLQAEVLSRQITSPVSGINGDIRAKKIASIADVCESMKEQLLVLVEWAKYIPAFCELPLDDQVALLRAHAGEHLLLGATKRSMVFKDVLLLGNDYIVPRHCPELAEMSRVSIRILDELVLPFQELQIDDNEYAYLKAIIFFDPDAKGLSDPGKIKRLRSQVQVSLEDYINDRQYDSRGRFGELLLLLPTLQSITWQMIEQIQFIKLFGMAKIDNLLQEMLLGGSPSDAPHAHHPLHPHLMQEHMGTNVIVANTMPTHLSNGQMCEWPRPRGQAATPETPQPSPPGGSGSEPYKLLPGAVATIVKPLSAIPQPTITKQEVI
CSN inh = CSN deneddylation inhibition; Purified CSN, SCF-Nedd8-OG deneddylation, fluorescence polarization; AID 651999; Q92905; inhibition, % at 12.5 µM; 360,000 tested, 0.38% active;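 active = pattern-corrected inhibition above about 35%, with an unprinted fluorescence ratio check between 0.5 and 1.5, limit read from the data, passing the limit was not always enough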
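Assay system: Purified human Csn5 enzyme expressed in HEK293T cells | Amount: Enzyme 0.24 nM | Measured by: Fluorescence polarization readout | Medium: Tris/NaCl/DTT buffer, pH 7.5 | Compound dosing: One concentration, 12.5 µM, 0.25% DMSO | Times: 90 min incubation of compound, enzyme and substrate at room temperature | Control set: no-enzyme wells high, enzyme-with-substrate wells low | Read-out: % inhibition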
Rpn11 inh conf = confirmation of human proteasome Rpn11 inhibitors; shares compounds with Rpn11 inh; purified human 26S proteasome, Ub4-pepOG fluorescence polarization; proteasome pretreated with epoxomicin; inhibition, % at 20 µM; 1,900 tested, 29% active; AID 602318
MMP-2 inh = counter-screen for RPN11 inhibitors: inhibition of human MMP-2 | shares compounds with Rpn11 inh | recombinant MMP-2, FRET peptide cleavage fluorescence | inhibition, % at 20 µM | 1,900 tested, 4% active;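 also: human MMP-2 activated beforehand with APMA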
Thrombin inh = counter-screen for RPN11 inhibitors: inhibition of bovine thrombin; inhibition, % at 20 µM; shares compounds with Rpn11 inh; bovine thrombin cleavage of Ub4-pepOG, fluorescence polarization; AID 602333; 1,900 tested, 13% active;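 active = mean inhibition at least 40% at 20 µM, or signal 3 deviations below plate average, so some actives read negative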
Of the large screens only hits and unclear results are named; the others gave an inactive call (follow-up assays come after a bar, where shown). Rule as the data show it, unless noted: active = inhibition above about 40%; inactive = the rest.

Cn1ccc2c(-c3ccc(CO)cc3)cc3c(c21)C1CCC3C1 (centres undefined)	none (no result: TPT1 inhibitor)
CC(NC(=O)C1CCN(C(=O)c2cccs2)CC1)c1ccc(S(N)(=O)=O)cc1 (centres undefined)	Rpn11 inh active, CSN inh 101 (no result: TPT1 inhibitor) | Rpn11 inh conf 63 | MMP-2 inh inactive | Thrombin inh inactive
CCC1CCCCN1CCCNS(=O)(=O)c1ccc2c(c1)oc(=O)n2C (centres undefined)	Rpn11 inh active | Rpn11 inh conf inactive | MMP-2 inh inactive | Thrombin inh inactive
CCOC(=O)C1=CCC(c2ccccc2C)N(S(=O)(=O)c2ccc(C)cc2)C1 (centres undefined)	none (no result: TPT1 inhibitor)
Cc1cccc(-n2cnc(C(=O)N/N=C\c3ccc(Br)cc3)c2)n1	Rpn11 inh active | Rpn11 inh conf inactive | MMP-2 inh inactive | Thrombin inh inactive
COc1ccc(N(C)C(=O)CC2(CC(=O)O)CCCCC2)cc1	Rpn11 inh active | Rpn11 inh conf inactive | MMP-2 inh inactive | Thrombin inh inactive
c1ccc(CCn2cccc2)nc1	none (no result: TPT1 inhibitor)
COc1ccc(-c2nn(CCC(=O)O)cc2/C=C2\SC(N)=NC2=O)cc1	Rpn11 inh active | Rpn11 inh conf inactive | MMP-2 inh inactive | Thrombin inh inactive
O=C(CSc1nc2nc(-c3cccs3)cc(C(F)(F)F)c2c(=O)[nH]1)Nc1ccc(F)c(F)c1	Rpn11 inh active | Rpn11 inh conf 57 | MMP-2 inh inactive | Thrombin inh inactive
COc1ccc(N2CCN(C(c3cc(OC)ccc3OC)c3nnnn3Cc3ccco3)CC2)cc1 (centres undefined)	Rpn11 inh active | Rpn11 inh conf inactive | MMP-2 inh inactive | Thrombin inh inactive
COc1ccc(C(=O)NCCc2ccccc2)cc1OC	none
COc1cccc(-c2csc3nnc(SCC(=O)c4ccc(NC(C)=O)cc4)n23)c1	Rpn11 inh active | Rpn11 inh conf inactive | MMP-2 inh inactive | Thrombin inh inactive
COc1ccccc1C(=O)NC(=S)/C=C1/N(C)c2ccccc2C1(C)C	none
Cn1cncc1C#Cc1ccc2cc(C3(O)CCCCC3)oc(=O)c2c1	Rpn11 inh active, CSN inh 36.2 (no result: TPT1 inhibitor) | Rpn11 inh conf 90.5 | MMP-2 inh inactive | Thrombin inh inactive
COC(=O)c1ccc(COc2cccn3c(N(C)C(=O)CCC4CCCC4)c(C)nc23)cc1	none (no result: TPT1 inhibitor)
CCOc1ccc2nc(SCC(=O)N3c4ccccc4Sc4ccccc43)c(C#N)cc2c1	Rpn11 inh active | Rpn11 inh conf inactive | MMP-2 inh inactive | Thrombin inh inactive
Cc1cc(C)n(C(=O)CNC(=O)/C=C/c2ccccc2)n1	Rpn11 inh active | Rpn11 inh conf inactive | MMP-2 inh inactive | Thrombin inh inactive
CN(CC(=O)Nc1ccc(F)c(F)c1F)C(=O)CCc1nc2sc3c(c2c(=O)[nH]1)CCCC3	Rpn11 inh active | Rpn11 inh conf 59.5 | MMP-2 inh inactive | Thrombin inh inactive
COc1cccc(CN2CC(C(=O)NCCN3CCOCC3)CCC2=O)c1 (centres undefined)	none
N#Cc1ccc(-c2ccc(OCC(=O)NCC(=O)Nc3ccc(F)c(F)c3F)cc2)cc1	Rpn11 inh active | Rpn11 inh conf 97 | MMP-2 inh inactive | Thrombin inh inactive
Nc1ccc(N=Nc2ccc(N)cc2)cc1	none
Cc1cccc(C(=O)Nc2ccc(N3CCN(c4ccc(C(F)(F)F)cn4)CC3)nc2)c1	Rpn11 inh active | Rpn11 inh conf inactive | MMP-2 inh inactive | Thrombin inh inactive
Cc1[nH]n(-c2nc(-c3ccc(Cl)cc3)cs2)c(=O)c1N=Nc1ccc(O)cc1	Rpn11 inh active | Rpn11 inh conf inactive | MMP-2 inh inactive | Thrombin inh inactive
CCOC(=O)C1CCN(Cc2nc3ccc([N+](=O)[O-])cc3c(=O)n2-c2ccc(OC)cc2OC)CC1	none
COCCn1c(SCC(=O)Nc2ccc3c(c2)OCCO3)nnc1C(C)C	none

Compound activity from PubChem.
